One may read the MIC90 as an inhibitory concentration at the 90% level, which refers to growth in some studies and to a panel of isolates in others. The low end stands for higher susceptibility, the high end for lower susceptibility. A word on the half-life: it is how long it takes for the measured level to halve. A high value points to slow loss. What is called AUC(0-inf) is total exposure, with the tail of the curve extrapolated. Low readings indicate low exposure, high ones high exposure. As a reminder, the Cmax is the peak of the concentration-time curve. Usually MRT stands for the average time that molecules of a dose stay in the body. The Tmax is the time at which the peak concentration occurs.

The results in this text go back to ChEMBL document CHEMBL4229369, “Design, synthesis and antitubercular evaluation of benzothiazinones containing a piperidine moiety” (Eur J Med Chem, 2018).

Data set [1] has as its system Mycobacterium tuberculosis. As to the kind of experiment: Antitubercular activity against Mycobacterium tuberculosis H37Rv ATCC27395 after 7 days by Alamar blue assay. In kind it is functional. To be noted: 168 h. Put shortly:
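Inoculum grown to late log phase in Middlebrook 7H9 with 0.2% glycerol, 0.05% Tween 80 and 10% ADC, then washed in PBS, filtered through 8 µm to remove clumps and frozen at -80 °C. Twofold compound dilutions in 7H9-ADC-TG with 2 × 10⁵ CFU per well, 37 °C. Alamar blue and Tween 80 added on day 7, read after 16-24 h (ex 530/em 590 nm). MIC is the lowest concentration giving ≥90% fluorescence reduction versus bacterium-only controls.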
(Resazurin is reduced to fluorescent resorufin, in cell work by metabolically active cells.)

Data set [2] in a line: Half life in ICR mouse at 50 mg/kg, po administered as single dose by HPLC analysis. In kind it is ADME, organism-based. To be noted: in vivo. Put shortly: (§1)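 SPF female ICR mice (20-25 g), fasted overnight, 3 per group; single oral dose 50 mg/kg as suspension in 0.5% CMC. Jugular vein blood at 0.25, 0.5, 1, 2, 4, 6, 8 and 24 h; serum stored at −20 °C, protein removed with acetonitrile, supernatant dried, redissolved in acetonitrile and analysed by HPLC. Parameters derived directly from the experimental data.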

Data set [3] in a line: AUC (0 to infinity) in ICR mouse at 50 mg/kg, po administered as single dose by HPLC analysis. In kind it is ADME, organism-based. Also noted: dose 50 mg/kg, route oral, time infinity. The settings on record: in vivo. Put shortly: as §1
Data set [4] in a line: Cmax in ICR mouse at 50 mg/kg, po administered as single dose by HPLC analysis. To be noted: in vivo. Also noted: dose 50 mg/kg, route oral. The format is ADME, organism-based. Summed up: as §1
A short description of data set [5]: MRT in ICR mouse at 50 mg/kg, po administered as single dose by HPLC analysis. In kind it is ADME, organism-based. The settings on record: in vivo. Put shortly:
as §1

Data set [6] can be described thus: Tmax in ICR mouse at 50 mg/kg, po administered as single dose by HPLC analysis. The format is ADME, organism-based. The settings on record: in vivo. Put shortly: as §1

Values after ≈ are worked out from the molar mass of the structure shown.

For the compound `O=c1nc(N2CCC(CN3CCC4(CC3)OCCO4)CC2)sc2c([N+](=O)[O-])cc(C(F)(F)F)cc12`, the MIC90 in data set [1] came to 3.71 µg/mL (≈ 7.21 µM).
On the same count and under the same terms, the value for `CN(C1CCCCC1)C1CCN(c2nc(=O)c3cc(C(F)(F)F)cc([N+](=O)[O-])c3s2)CC1` was 0.973 µg/mL (≈ 2.07 µM).
Same read-out and setting: the value for `CC1CCCCN1CC1CCN(c2nc(=O)c3cc(C(F)(F)F)cc([N+](=O)[O-])c3s2)CC1` (stereo unspecified) was 1.92 µg/mL (≈ 4.08 µM); that for `O=c1nc(N2CCC(CN3CCCCC3)CC2)sc2c([N+](=O)[O-])cc(C(F)(F)F)cc12` was 0.481 µg/mL (≈ 1.05 µM); that for `CCN(CC)CC1CCN(c2nc(=O)c3cc(C(F)(F)F)cc([N+](=O)[O-])c3s2)CC1` was 1.82 µg/mL (≈ 4.11 µM).
On the same count and under the same terms, the value for `O=c1nc(N2CCC(CN3CCCCCC3)CC2)sc2c([N+](=O)[O-])cc(C(F)(F)F)cc12` was 1.32 µg/mL (≈ 2.81 µM).
As to `O=c1nc(N2CCC(NC3CCCCC3)CC2)sc2c([N+](=O)[O-])cc(C(F)(F)F)cc12`, in data set [1], the MIC90 was 0.959 µg/mL (≈ 2.1 µM). The MIC90 values of the last two compounds are within 1.5-fold of each other.
Same read-out and setting: the value for `O=c1nc(N2CCC(CN3CCC(O)CC3)CC2)sc2c([N+](=O)[O-])cc(C(F)(F)F)cc12` was 1.96 µg/mL (≈ 4.15 µM).
On the same count and under the same terms, the value for `CC1CCN(CC2CCN(c3nc(=O)c4cc(C(F)(F)F)cc([N+](=O)[O-])c4s3)CC2)CC1` was 0.488 µg/mL (≈ 1.04 µM).
Compound `O=c1nc(N2CCC(CN3CCC(C(F)(F)F)CC3)CC2)sc2c([N+](=O)[O-])cc(C(F)(F)F)cc12` had a half-life in data set [2] of 198 min. In addition, the MIC90 in data set [1] was < 0.016 µg/mL. Moreover, the AUC(0-inf) in data set [3] was found to be 2490 ng·h/mL. Further, the Cmax in data set [4] was found to be 1160 ng/mL. Besides, in data set [5], the mean residence time MRT is 4.26 h. In addition, in data set [6], the time of peak concentration (Tmax) is 15 min.
In data set [1], `O=c1nc(N2CCC(CN3CCCC3)CC2)sc2c([N+](=O)[O-])cc(C(F)(F)F)cc12` showed an MIC90 of 3.58 µg/mL (≈ 8.09 µM).
Same read-out and setting: the value for `CN1CCN(CC2CCN(c3nc(=O)c4cc(C(F)(F)F)cc([N+](=O)[O-])c4s3)CC2)CC1` was 7.84 µg/mL (≈ 16.6 µM).
In data set [1], `CC1CCCN(CC2CCN(c3nc(=O)c4cc(C(F)(F)F)cc([N+](=O)[O-])c4s3)CC2)C1` (stereo unspecified) returned an MIC90 of 0.241 µg/mL (≈ 0.512 µM).
Still for that read-out and setting: the value for `NNC(=O)c1ccncc1` [ISONIAZID] was 0.037 µg/mL (≈ 0.27 µM).
On the same count and under the same terms, the value for `O=c1nc(N2CCN(CC3CCCCC3)CC2)sc2c([N+](=O)[O-])cc(C(F)(F)F)cc12` [MACOZINONE] was < 0.016 µg/mL; that for `CO[C@H]1/C=C/O[C@@]2(C)Oc3c(C)c(O)c4c(O)c(c(/C=N/N5CCN(C)CC5)c(O)c4c3C2=O)NC(=O)/C(C)=C\C=C\[C@H](C)[C@H](O)[C@@H](C)[C@@H](O)[C@@H](C)[C@H](OC(C)=O)[C@@H]1C` [RIFAMPIN] was 0.084 µg/mL (≈ 0.102 µM).
